How the values were obtained:
Leishmania infantum = assay: microbe, parasite or virus in culture; assay type: functional, organism-based; conditions: MHOM/MA/67/ITMAP-263, 48 h
[1] = test system: Trypanosoma brucei brucei; assay: Antitrypanosomal activity against trypomastigote stage of Trypanosoma brucei brucei AnTat 1.9 assessed as decrease in parasite viability after 69 hrs by Alamar Blue assay; assay type: functional, organism-based; conditions: AnTat 1.9, 69 h
HepG2 [2] = assay: Cytotoxicity against human HepG2 cells assessed as decrease in cell viability after 72 hrs by MTT assay; conditions: hepg2, 72 h
Leishmania donovani [3] = assay: Antileishmanial activity against promastigote stage of Leishmania donovani LdBOB over-expressing NTR1 assessed as inhibition of parasite growth after 72 hrs by resazurin assay; assay type: functional, organism-based
In short: (§1)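 LdBOB promastigotes (from MHOM/SD/62/1S-CL2D) grown at 26 °C in modified M199. NTR1- and NTR2-overexpressing lines kept in nourseothricin 100 µg/mL. Triplicate 10 mL cultures seeded at 5 × 10⁴ parasites/mL and exposed to drug for 72 h. 50 µM resazurin added, fluorescence (ex 528/em 590 nm) read after 4 h. Background-corrected data fitted to two-parameter EC50 equation. Experiments were run at least twice; values are mean plus standard deviation.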

Leishmania donovani [4] = assay: Antileishmanial activity against amastigote stage of Leishmania donovani MHOM/IN/00/DEVI infected in human THP1 cells assessed as inhibition of parasite infection after 120 hrs by Giemsa staining-based microscopic method; assay type: functional, organism-based; conditions: THP-1, 120 h
In short: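 THP-1 cells differentiated with PMA (50 ng/mL final), 48 h at 37 °C, 6% CO2, then infected 10:1 with promastigotes acid-primed 24 h at 27 °C in Schneider 20% FCS pH 5.4. After 24 h, compounds in DMSO (<0.5% v/v) added in duplicate for 120 h. Methanol fixation and Giemsa staining; ≥200 cells counted. IC50 is the concentration halving infected macrophages, nonlinear regression, mean of three independent experiments.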

[5] = test system: Trypanosoma brucei brucei; assay: Antitrypanosomal activity against wild type trypomastigote stage of Trypanosoma brucei brucei S427 assessed as parasite growth inhibition after 72 hrs by haemocytometer; assay type: functional, organism-based; conditions: S427, 72 h
THP-1 = assay: Cytotoxicity against human THP1 cells assessed as decrease in cell viability after 72 hrs by MTT assay; assay type: cell-based; conditions: thp-1, 72 h
In short: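 PMA-differentiated THP-1 (50 ng/mL final), 10⁶ cells/mL in complete RPMI, 48 h. Compounds in DMSO (<0.5% v/v) for 72 h at 37 °C. MTT 0.5 mg/mL for 2 h, formazan dissolved in DMSO, A570 with 630 nm reference. Viability expressed as percent of untreated control; doxorubicin as positive control; 50% cytotoxic concentration from dose–response curve.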

[6] = Metabolic stability in CD1 mouse liver microsomes at 40 mins by LC-MS method; assay type: ADME, microsome
In short: (§2)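 Duplicate incubations with female CD-1 mouse microsomes at 37 °C in 50 mM phosphate pH 7.4 with MgCl2 5 mM, NADP 1 mM, G6PDH 0.4 U/mL and glucose-6-phosphate 5 mM. Samples at 0, 5, 10, 20, 30 and 40 min quenched with 4 vol acetonitrile containing internal standard, then LC-MS/MS.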

[7] = Half life in CD1 mouse liver microsomes by LC-MS method; assay type: ADME, microsome
In short: as §2

HepG2 [8] = assay: Genotoxicity in human HepG2 cells at 1 to 40 uM after 2 to 72 hrs by comet assay; assay type: toxicity, cell-based; conditions: hepg2, 40 µM
In short: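 Alkaline comet assay in HepG2 cells exposed 2 or 72 h to 1, 10, 20 or 40 µM. Cells embedded in 0.7% low-melting agarose, lysed 18 h at 4 °C at pH 10, electrophoresed 24 min at 0.8 V/cm at pH >13, then SYBR Gold stained. % tail DNA is the median of 200 cells (50 per deposit, 4 deposits). 1 mM methylmethanesulfonate as positive control.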

[9] = Metabolic stability in CD1 mouse liver microsomes at 30 mins by LC-MS method; assay type: ADME, microsome; conditions: 0.5 h
In short: as §2

Salmonella typhimurium [10] = assay: Mutagenicity in Salmonella typhimurium TA102 at […] preincubated for 1 hr with S9 mix followed by addition of molten top agar and measured 48 hrs post dark incubation by Ames test; assay type: toxicity, organism-based; conditions: salmonella enterica subsp. enterica serovar typhimurium
Salmonella typhimurium [11] = assay: Mutagenicity in Salmonella typhimurium TA98 at […] preincubated for 1 hr with S9 mix followed by addition of molten top agar and measured 48 hrs post dark incubation by Ames test; assay type: toxicity, organism-based; conditions: salmonella enterica subsp. enterica serovar typhimurium
Leishmania donovani [12] = assay: Antileishmanial activity against promastigote stage of Leishmania donovani LdBOB over-expressing NTR2 assessed as inhibition of parasite growth after 72 hrs by resazurin assay; assay type: functional, organism-based
In short: as §1

[13] = Metabolic stability in CD1 mouse liver microsomes at 5 mins by LC-MS method; assay type: ADME, microsome
In short: as §2

Leishmania donovani [14] = assay: Selectivity ratio of IC50 for wild type promastigote stage of Leishmania donovani LdBOB to IC50 for promastigote stage of Leishmania donovani LdBOB over-expressing NTR1; assay type: functional
serum albumin [15] = target: T1, serum albumin (Homo sapiens, UniProt P02768); assay: (§3) Binding affinity to human serum albumin assessed as fraction unbound after 4 hrs by LC-MS method; assay type: ADME; conditions: human serum albumin
T1 sequence (P02768 whole entry): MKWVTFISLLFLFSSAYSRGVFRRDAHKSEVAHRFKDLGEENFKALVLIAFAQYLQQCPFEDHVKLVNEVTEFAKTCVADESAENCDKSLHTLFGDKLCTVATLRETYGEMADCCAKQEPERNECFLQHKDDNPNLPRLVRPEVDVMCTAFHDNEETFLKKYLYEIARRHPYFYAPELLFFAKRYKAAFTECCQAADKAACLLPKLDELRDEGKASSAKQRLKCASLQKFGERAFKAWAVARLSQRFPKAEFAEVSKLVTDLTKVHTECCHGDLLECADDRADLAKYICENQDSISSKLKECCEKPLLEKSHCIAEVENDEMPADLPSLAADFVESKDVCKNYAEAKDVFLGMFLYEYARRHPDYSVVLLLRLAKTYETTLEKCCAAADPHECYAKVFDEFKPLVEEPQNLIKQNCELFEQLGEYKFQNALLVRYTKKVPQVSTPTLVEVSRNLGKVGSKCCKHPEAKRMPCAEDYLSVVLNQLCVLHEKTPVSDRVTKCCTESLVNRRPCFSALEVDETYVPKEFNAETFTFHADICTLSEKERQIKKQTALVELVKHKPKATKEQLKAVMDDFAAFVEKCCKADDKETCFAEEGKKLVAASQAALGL

Albumin = Albumin (Homo sapiens, UniProt P02768); assay: as §3; assay type: ADME; conditions: isolated protein, 4 h
Sequence of Albumin (P02768 whole entry): as above

serum albumin [16] = target: T1, serum albumin; assay: Binding affinity to human serum albumin after 4 hrs by LC-MS method; assay type: ADME; conditions: read-out: PB (converted)
Salmonella typhimurium [17] = assay: Mutagenicity in Salmonella typhimurium TA100 at […] preincubated for 1 hr with S9 mix followed by addition of molten top agar and measured 48 hrs post dark incubation by Ames test; assay type: toxicity, organism-based; conditions: salmonella enterica subsp. enterica serovar typhimurium
[18] = test system: Trypanosoma brucei brucei; assay: Antitrypanosomal activity against trypomastigote stage of Trypanosoma brucei brucei S427 over-expressing NTR1 assessed as parasite growth inhibition after 72 hrs by haemocytometer; assay type: functional, organism-based; conditions: S427, 72 h
Leishmania donovani [19] = assay: Antileishmanial activity against wild type promastigote stage of Leishmania donovani LdBOB assessed as inhibition of parasite growth after 72 hrs by resazurin assay; assay type: functional, organism-based
In short: as §1

[20] = Metabolic stability in CD1 mouse liver microsomes at 10 mins by LC-MS method; assay type: ADME, microsome
In short: as §2

[21] = Metabolic stability in CD1 mouse liver microsomes at 20 mins by LC-MS method; assay type: ADME, microsome
In short: as §2

[22] = Electrochemical behavior of the compound assessed as redox potential corrected toward normal hydrogen electrode at 10^-3 mol/L by cyclic voltammetry; conditions: 1000 µM
Salmonella typhimurium [23] = assay: Mutagenicity in Salmonella typhimurium TA97a at […] preincubated for 1 hr with S9 mix followed by addition of molten top agar and measured 48 hrs post dark incubation by Ames test; assay type: toxicity, organism-based; conditions: salmonella enterica subsp. enterica serovar typhimurium

SMILES: Nc1cccc2cc(Br)c(=O)[nH]c12
- IC50 (Leishmania infantum): > 50 µM
- IC50 [1]: > 50 µM
- CC50 (HepG2 [2]): > 100 µM

SMILES: O=c1[nH]c2c([N+](=O)[O-])cccc2cc1Br
- IC50 (Leishmania donovani [3]): 0.47 µM
- IC50 (Leishmania donovani [4]): 18 µM
- IC50 [5]: 17.7 µM
- CC50 (THP-1): 72 µM
- Stability [6]: 772 pmol/mL
- t1/2 [7]: > 40 min
- Activity (HepG2 [8]): Non-Toxic
- IC50 (Leishmania infantum): 7.1 µM
- Stability [9]: 780 pmol/mL
- Activity (Salmonella typhimurium [10]; 250 µM): Non-Toxic
- Activity (Salmonella typhimurium [10]; 2500 µM): Toxic
- Activity (Salmonella typhimurium [11]; 250 µM): Toxic
- Activity (Salmonella typhimurium [11]; 2500 µM): Toxic
- IC50 (Leishmania donovani [12]): 4.6 µM
- Stability [13]: 861 pmol/mL
- Ratio IC50 (Leishmania donovani [14]): 10
- fraction unbound at 4 h (serum albumin [15]): 0.078
- logFu (Albumin): -1.11
- fraction unbound at 4 h (serum albumin [16]): 0.078
- Activity (Salmonella typhimurium [17]; 250 µM): Toxic
- Activity (Salmonella typhimurium [17]; 2500 µM): Toxic
- IC50 [1]: 1.9 µM
- IC50 [18]: 3.9 µM
- IC50 (Leishmania donovani [19]): 5.9 µM
- Stability [20]: 869 pmol/mL
- Stability [21]: 802 pmol/mL
- Activity [22]: -0.45 V
- Activity (Salmonella typhimurium [23]; 250 µM): Toxic
- Activity (Salmonella typhimurium [23]; 2500 µM): Toxic
- CC50 (HepG2 [2]): 92 µM

SMILES: O=c1cc(CO)c2cccc([N+](=O)[O-])c2[nH]1
- IC50 (Leishmania infantum): 23.4 µM
- IC50 [1]: 38.3 µM
- CC50 (HepG2 [2]): > 100 µM

SMILES: Cc1cc([N+](=O)[O-])c2[nH]c(=O)ccc2c1
- IC50 (Leishmania infantum): 23 µM
- IC50 [1]: 2.1 µM
- Activity [22]: -0.56 V
- CC50 (HepG2 [2]): > 100 µM

SMILES: O=c1[nH]c2c([N+](=O)[O-])cccc2cc1Cl
- IC50 (Leishmania infantum): 16 µM
- IC50 [1]: 1.2 µM
- Activity [22]: -0.47 V
- CC50 (HepG2 [2]): 85 µM

SMILES: NCCOCCOCCNCc1cc(=O)[nH]c2c([N+](=O)[O-])cccc12
- IC50 (Leishmania infantum): > 100 µM
- IC50 [1]: 7.6 µM
- CC50 (HepG2 [2]): > 100 µM

SMILES: CC(=O)Nc1ccc2cccnc2c1[N+](=O)[O-]
- IC50 (Leishmania infantum): > 100 µM
- IC50 [1]: 10.8 µM
- Activity [22]: -0.86 V
- CC50 (HepG2 [2]): > 100 µM

SMILES: COc1cc([N+](=O)[O-])c2[nH]c(=O)ccc2c1
- IC50 (Leishmania infantum): > 100 µM
- IC50 [1]: > 50 µM
- Activity [22]: -0.58 V
- CC50 (HepG2 [2]): > 100 µM

SMILES: Cc1ccc([N+](=O)[O-])c2[nH]c(=O)ccc12
- IC50 (Leishmania infantum): 25.2 µM
- IC50 [1]: 29.1 µM
- Activity [22]: -0.58 V
- CC50 (HepG2 [2]): > 100 µM

SMILES: C[C@@H]1[C@H](O)[C@@H](C)/C=C/C=C/C=C/C=C/C=C/C=C/C=C/[C@H](O[C@@H]2O[C@H](C)[C@@H](O)[C@H](N)[C@@H]2O)C[C@@H]2O[C@](O)(C[C@@H](O)C[C@@H](O)[C@H](O)CC[C@@H](O)C[C@@H](O)CC(=O)O[C@H]1C)C[C@H](O)[C@H]2C(=O)O [AMPHOTERICIN B]
- IC50 (Leishmania donovani [4]): 0.4 µM
- CC50 (THP-1): 3.6 µM
- IC50 (Leishmania infantum): 0.06 µM

SMILES: NC(=O)N1c2ccccc2C=Cc2ccccc21 [CARBAMAZEPINE]
- fraction unbound at 4 h (serum albumin [15]): 0.276
- logFu (Albumin): -0.56
- fraction unbound at 4 h (serum albumin [16]): 0.276

SMILES: NCCC[C@](N)(C(=O)O)C(F)F [EFLORNITHINE, (S)-]
- IC50 [1]: 15.8 µM
- CC50 (HepG2 [2]): > 100 µM

SMILES: CSc1ccc(OCc2ncc([N+](=O)[O-])n2C)cc1 [FEXINIDAZOLE]
- IC50 (Leishmania donovani [4]): > 50 µM
- CC50 (THP-1): > 62.5 µM
- IC50 (Leishmania infantum): 3.4 µM
- IC50 [1]: 0.4 µM
- CC50 (HepG2 [2]): > 200 µM

SMILES: CCCCCCCCCCCCCCCCOP(=O)([O-])OCC[N+](C)(C)C [MILTEFOSINE]
- IC50 (Leishmania donovani [4]): 5.4 µM
- CC50 (THP-1): > 40 µM
- IC50 (Leishmania infantum): 0.8 µM

SMILES: O=[N+]([O-])c1ccccc1 [NITROBENZENE]
- IC50 (Leishmania infantum): > 100 µM
- IC50 [1]: > 50 µM
- Activity [22]: -0.85 V
- CC50 (HepG2 [2]): > 100 µM

SMILES: Cc1ccc(C(=O)Nc2ccc(S(=O)(=O)O)c3cc(S(=O)(=O)O)cc(S(=O)(=O)O)c23)cc1NC(=O)c1cccc(NC(=O)Nc2cccc(C(=O)Nc3cc(C(=O)Nc4ccc(S(=O)(=O)O)c5cc(S(=O)(=O)O)cc(S(=O)(=O)O)c45)ccc3C)c2)c1 [SURAMIN]
- CC50 (HepG2 [2]): > 100 µM
